# Source: ChEMBL document CHEMBL3351434, “Synthesis of novel chromeno-annulated cis-fused pyrano[3,4-c]benzopyran and naphtho pyran derivatives via domino aldol-type/hetero Diels-Alder reaction and their cytotoxicity evaluation” (Bioorg Med Chem Lett, 2014)
# Experiments:
# MCF7 = assay: Cytotoxicity against human MCF7 cells by MTT assay; type: functional, cell-based
# A549 = assay: Cytotoxicity against human A549 cells by MTT assay; type: functional, cell-based
# HeLa = assay: Cytotoxicity against human HeLa cells by MTT assay; type: functional, cell-based
# [1] = Cytotoxicity against HEK cells by MTT assay; type: cell-based; settings: human, hek293
# How it was run: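 Cells were HEK293, a line derived from normal human embryonic kidney, used as the non-cancer counter-screen. Viability was read by MTT following a previously reported protocol.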
# MDA-MB-231 = assay: Cytotoxicity against human MDA-MB-231 cells by MTT assay; type: functional, cell-based
SMILES,IC50 (MCF7) [µM],IC50 (A549) [µM],IC50 (HeLa) [µM],Activity [1],IC50 (MDA-MB-231) [µM]
CCC(=O)c1ccc2c(c1O)[C@@H]1c3c(ccc4c(=O)c(-c5ccccc5)c(C)oc34)OC[C@@H]1C(C)(C)O2,20.5,19.3,18.2,Non-toxic,6.15
CCC(=O)c1ccc2c(c1O)[C@@H]1c3c(ccc4c(=O)c(C)c(C)oc34)OC[C@@H]1C(C)(C)O2,> 100,> 100,> 100,–,> 100
CC(=O)c1ccc2c(c1O)[C@@H]1c3c(ccc4c(=O)c(C)c(C)oc34)OC[C@@H]1C(C)(C)O2,> 100,> 100,> 100,–,> 100
Cc1oc2c3c(ccc2c(=O)c1C)OC[C@H]1[C@@H]3c2c(ccc(C(=O)Cc3ccccc3)c2O)OC1(C)C,> 100,> 100,> 100,–,> 100
Cc1oc2c3c(ccc2c(=O)c1C)OC[C@H]1[C@@H]3c2c(ccc(C(=O)c3ccccc3)c2O)OC1(C)C,> 100,> 100,> 100,–,> 100
CCC(=O)c1ccc2c(c1O)[C@H]1c3c(ccc4c(=O)c(C)coc34)OC[C@H]1C(C)(C)O2,> 100,> 100,> 100,–,> 100
CC(=O)c1ccc2c(c1O)[C@H]1c3c(ccc4c(=O)c(C)coc34)OC[C@H]1C(C)(C)O2,> 100,> 100,> 100,–,> 100
Cc1coc2c3c(ccc2c1=O)OC[C@H]1[C@@H]3c2c(ccc(C(=O)Cc3ccccc3)c2O)OC1(C)C,> 100,> 100,> 100,–,> 100
Cc1coc2c3c(ccc2c1=O)OC[C@H]1[C@@H]3c2c(ccc(C(=O)c3ccccc3)c2O)OC1(C)C,6.24,17,1.5,Non-toxic,5.68
CC(=O)c1ccc2c(c1O)[C@@H]1c3c(ccc4c(=O)c(-c5ccccc5)c(C)oc34)OC[C@@H]1C(C)(C)O2,11.2,2.53,4.81,Non-toxic,46.8
Cc1oc2c3c(ccc2c(=O)c1C)OC[C@H]1[C@@H]3c2ccc3ccccc3c2OC1(C)C,> 100,> 100,> 100,–,> 100
Cc1coc2c3c(ccc2c1=O)OC[C@H]1[C@@H]3c2ccc3ccccc3c2OC1(C)C,> 100,> 100,> 100,–,> 100
COc1cccc2c1C(=O)c1c(O)c3c(c(O)c1C2=O)C[C@@](O)(C(=O)CO)C[C@@H]3O[C@H]1C[C@H](N)[C@H](O)[C@H](C)O1 [DOXORUBICIN],1.05,–,–,–,0.5
